The target of assay [1] is T1, ATP-citrate synthase (Mus musculus) (UniProt Q91V92).
T1 sequence (whole entry): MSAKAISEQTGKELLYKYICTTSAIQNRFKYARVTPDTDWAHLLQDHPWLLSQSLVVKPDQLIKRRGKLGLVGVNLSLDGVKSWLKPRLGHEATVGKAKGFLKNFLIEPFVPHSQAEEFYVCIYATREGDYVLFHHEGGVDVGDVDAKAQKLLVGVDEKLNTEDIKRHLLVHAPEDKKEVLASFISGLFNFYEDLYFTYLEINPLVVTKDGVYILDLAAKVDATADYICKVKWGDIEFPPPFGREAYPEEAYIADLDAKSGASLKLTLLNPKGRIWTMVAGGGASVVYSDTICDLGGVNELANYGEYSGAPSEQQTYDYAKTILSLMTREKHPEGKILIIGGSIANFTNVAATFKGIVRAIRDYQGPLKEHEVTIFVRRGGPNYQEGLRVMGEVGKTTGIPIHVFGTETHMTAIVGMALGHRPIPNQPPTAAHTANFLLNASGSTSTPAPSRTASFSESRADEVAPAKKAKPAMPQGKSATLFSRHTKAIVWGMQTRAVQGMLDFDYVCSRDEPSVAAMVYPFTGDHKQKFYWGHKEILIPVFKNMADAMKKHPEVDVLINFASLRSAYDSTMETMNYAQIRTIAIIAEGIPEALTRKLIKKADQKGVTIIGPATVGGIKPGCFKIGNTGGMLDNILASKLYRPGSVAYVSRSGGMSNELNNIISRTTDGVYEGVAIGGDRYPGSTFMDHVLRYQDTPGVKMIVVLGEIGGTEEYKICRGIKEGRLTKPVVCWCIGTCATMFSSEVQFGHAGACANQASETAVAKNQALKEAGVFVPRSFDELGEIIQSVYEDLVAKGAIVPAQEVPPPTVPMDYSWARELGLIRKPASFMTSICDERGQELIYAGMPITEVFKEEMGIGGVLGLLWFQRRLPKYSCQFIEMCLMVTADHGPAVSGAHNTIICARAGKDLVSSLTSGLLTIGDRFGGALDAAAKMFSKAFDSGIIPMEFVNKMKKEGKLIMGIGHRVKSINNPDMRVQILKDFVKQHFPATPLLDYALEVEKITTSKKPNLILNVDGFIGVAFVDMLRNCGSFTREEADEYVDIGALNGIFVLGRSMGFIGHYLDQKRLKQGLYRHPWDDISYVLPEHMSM
Nature of the assay: In Vitro evaluation for the CF1 liver enzyme activity on ATP-Citrate Lyase exchange at concentration 50 uM. The method, boiled down:
(§1)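 Liver was taken from CF1 male mice and made into 10% homogenates, which were incubated with test compound at 50, 100 or 200 µM. Each enzyme was assayed by its literature method, and protein was measured by Lowry. N = 6. Activity is expressed as % of untreated control ± SD.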

Assay [2] has as its system Mus musculus. Nature of the assay: Compound was evaluated for the hypolipidemic activity in CF1 male mice at a dose of 20 mg/kg orally for Serum cholesterol at 16th day. Type of assay: functional. The note with it: route oral. In a few lines: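 CF1 male mice received the agent orally in 1% CMC at 10–60 mg/kg per day. Tail-vein blood was taken on days 9 and 16. Serum cholesterol was measured by modified Liebermann–Burchard on duplicate 25-µL samples, and serum triglyceride on day 16 in duplicate 50-µL samples. Values are % of vehicle control, mean ± SD, N = 6; Student's t test.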

For assay [3], the target named is Acetyl-coenzyme A synthetase, cytoplasmic (Mus musculus) (UniProt Q9QXG4). Put plainly: In Vivo effect for the hypolipidemic activity on Acetyl-coenzyme A synthetase in CF1 mice after 16 days of oral administration at a dose of 60 mg/kg. The format is functional, organism-based. Also noted: dose 60 mg/kg. The method, boiled down:
(§2)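 CF1 male mice are dosed orally at 10–60 mg/kg per day for 16 days, with 1% CMC as the control vehicle. Liver is homogenized at 10% in 0.25 M sucrose + 0.001 M EDTA, pH 7.2. Enzymes are assayed by literature methods, with Lowry protein. Activity is given as % of control (X ± SD, N = 6), with p from Student's t test.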

Assay [4] addresses T2, Sterol O-acyltransferase 1 (Mus musculus) (UniProt Q61263).
T2 sequence (whole entry): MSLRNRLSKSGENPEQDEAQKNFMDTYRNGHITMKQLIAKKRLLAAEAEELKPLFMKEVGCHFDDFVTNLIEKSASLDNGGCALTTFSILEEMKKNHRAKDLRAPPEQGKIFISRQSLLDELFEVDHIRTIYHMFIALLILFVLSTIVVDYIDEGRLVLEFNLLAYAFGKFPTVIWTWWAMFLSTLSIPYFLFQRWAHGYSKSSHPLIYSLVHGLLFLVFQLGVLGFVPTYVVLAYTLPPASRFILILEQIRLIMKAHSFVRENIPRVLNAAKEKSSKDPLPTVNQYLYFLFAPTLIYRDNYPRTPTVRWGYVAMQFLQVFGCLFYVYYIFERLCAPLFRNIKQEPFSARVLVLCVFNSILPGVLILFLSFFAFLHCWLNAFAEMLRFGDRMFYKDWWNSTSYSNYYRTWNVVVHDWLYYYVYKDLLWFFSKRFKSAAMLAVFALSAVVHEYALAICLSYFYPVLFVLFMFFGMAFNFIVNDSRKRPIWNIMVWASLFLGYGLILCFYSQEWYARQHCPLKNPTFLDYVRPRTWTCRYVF
Put plainly: In Vitro evaluation for the CF1 liver enzyme activity on Acyl cholesterol acyltransferase at concentration 100 uM. The format is functional, tissue-based. The method, boiled down: as §1

Assay [5] concerns Mus musculus. Nature of the assay: In Vivo effect for the hypolipidemic activity on Acetyl-CoA carboxylase in CF1 mice after 16 days administered orally at a dose of 60 mg/kg. Type of assay: functional. The note with it: route oral. The method, boiled down: as §2
For assay [6], the species on record is Mus musculus. Put plainly: In Vitro evaluation for the CF1 liver enzyme activity on Mitochondrial citrate exchange at concentration 50 uM. The format is functional. In a few lines: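 Mouse liver enzymes assayed in vitro on 10% homogenates of CF1 male mouse liver, with test drug added at 50–200 μM. Each enzyme follows a published procedure. Protein is measured by Lowry. Activity is given as % of untreated control (X ± SD, N = 6).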

The subject of assay [7] is Rattus norvegicus. Nature of the assay: Compound was evaluated for the hypolipidemic activity at 20 mg/kg per day orally for 14 days against neutral lipids in rat lipoprotein chylomicron. Type of assay: functional. The following applies: route oral. In a few lines: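 Male Sprague–Dawley rats (~300 g) were dosed orally each day. Blood was drawn from the abdominal vein. Lipoprotein fractions (chylomicron, VLDL, LDL, HDL) were separated by the Hatch–Lees and Havel methods. Each fraction was assayed for cholesterol, triglyceride (enzymatic kit), neutral lipids, phospholipids and Lowry protein. Values are % of 1% CMC vehicle control, N = 6.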

The test system of assay [8] is Rattus norvegicus. Put plainly: Compound was evaluated for the hypolipidemic activity in Sprague-Dawley rats at a dose of 20 mg/kg orally for Serum triglyceride at 16th day. The format is functional. The following applies: route oral. The method, boiled down: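 Sprague–Dawley male rats (~350 g) received 20 mg/kg per day orally, with 1% CMC as the vehicle control; N = 6. Tail-vein blood was taken between 8:00 and 9:30 a.m. on days 9 and 16 and spun for 3 min to obtain serum. Cholesterol was measured by a modified Liebermann–Burchard reaction and triglyceride by kit. Values are % control ± SD; significance by Student's t test.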

Assay [9] deals with Mus musculus. Nature of the assay: In Vivo effect for the hypolipidemic activity on phosphatidate phosphohydrolase in CF1 mice after 16 days administered orally at a dose of 10 mg/kg. Type of assay: organism-based. Also noted: dose 10 mg/kg. In a few lines: as §2

Acetyl-coenzyme A synthetase, cytoplasmic (Mus musculus), sequence (Q9QXG4 whole entry): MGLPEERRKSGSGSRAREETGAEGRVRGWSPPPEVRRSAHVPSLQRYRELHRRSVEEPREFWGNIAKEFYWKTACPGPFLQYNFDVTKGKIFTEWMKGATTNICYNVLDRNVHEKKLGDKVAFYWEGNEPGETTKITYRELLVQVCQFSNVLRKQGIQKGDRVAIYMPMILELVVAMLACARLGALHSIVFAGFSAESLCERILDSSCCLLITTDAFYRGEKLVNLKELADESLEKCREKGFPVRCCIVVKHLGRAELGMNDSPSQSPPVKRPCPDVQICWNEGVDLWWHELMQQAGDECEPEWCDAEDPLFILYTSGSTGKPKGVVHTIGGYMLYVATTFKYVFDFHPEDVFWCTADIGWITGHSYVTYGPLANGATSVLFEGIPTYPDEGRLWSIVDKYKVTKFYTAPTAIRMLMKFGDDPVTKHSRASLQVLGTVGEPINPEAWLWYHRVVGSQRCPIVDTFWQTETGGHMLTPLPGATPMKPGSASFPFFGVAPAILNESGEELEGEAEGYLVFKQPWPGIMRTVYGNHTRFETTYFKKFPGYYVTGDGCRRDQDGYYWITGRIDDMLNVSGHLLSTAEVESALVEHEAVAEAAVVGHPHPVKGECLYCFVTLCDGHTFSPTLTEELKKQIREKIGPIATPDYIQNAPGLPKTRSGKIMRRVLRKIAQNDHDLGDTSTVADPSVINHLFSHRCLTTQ

Consider `COc1ccc(C2C(=O)c3ccccc3C2=O)cc1` [ANISINDIONE], for which the Control in [1] is 72%; in assay [2] it was 62%; in assay [3] it was 99%; in [4] it was 63%; in assay [5], 97%; in assay [6], 36%. The Control in assay [7] turned out to be 99%; in [8], 59%; in assay [9], 53%.

For the origin of these results see ChEMBL document CHEMBL1123129, “Hypolipidemic activity of indan-1,3-dione derivatives in rodents” (J Med Chem, 1985).
